Measurements taken from ChEMBL document CHEMBL1781898, “Orally active achiral N-hydroxyformamide inhibitors of ADAM-TS4 (aggrecanase-1) and ADAM-TS5 (aggrecanase-2) for the treatment of osteoarthritis” (Bioorg Med Chem Lett, 2011).
Converted amounts (≈) assume the structure as drawn. The source made the active and inactive calls. The calls are words filed in the database; no cut-off is given here.

What was measured:
[1] = Volume of distribution at steady state in mouse; assay type: ADME, organism-based; settings: in vivo, read-out: Vdss
[2] = Clearance in mouse; assay type: ADME, organism-based; settings: in vivo
[3] = Lipophilicity, log D of the compound; assay type: physicochemical; settings: octanol/water
[4] = Thermodynamic solubility of the compound in phosphate buffer at pH 7.4 after 24 hrs; assay type: physicochemical; settings: read-out: Therm_solubility
[5] = target: Cytochrome P450 2C9 (Homo sapiens, UniProt P11712); assay: Inhibition of CYP2C9; assay type: ADME
Procedure, shortened: (§1)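 Inhibition of cytochrome P450 isoforms 1A2, 2C9, 2C19, 2D6 and 3A4, reported as pIC50.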

[6] = Half life in rat at 2 mg/kg, iv and 3 to 10 mg/kg, po; assay type: ADME, organism-based; settings: in vivo
[7] = Intrinsic clearance in human liver microsomes; assay type: ADME, Microsome
Procedure, shortened: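 Human liver microsome metabolism; intrinsic clearance expressed as μL/min/mg, reported as mean of eight separate experiments.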

[8] = Free drug level in human; assay type: ADME, organism-based; settings: in vivo
[9] = Oral bioavailability in rat; assay type: ADME, organism-based; settings: in vivo
[10] = Free drug level in rat; assay type: ADME, organism-based; settings: in vivo
[11] = target: T1, A disintegrin and metalloproteinase with thrombospondin motifs 5 (Homo sapiens, UniProt Q9UNA0); assay: Inhibition of ADAMTS-5 assessed as substrate cleavage after 16 hrs by fluorescence assay
T1 sequence (Q9UNA0 whole entry): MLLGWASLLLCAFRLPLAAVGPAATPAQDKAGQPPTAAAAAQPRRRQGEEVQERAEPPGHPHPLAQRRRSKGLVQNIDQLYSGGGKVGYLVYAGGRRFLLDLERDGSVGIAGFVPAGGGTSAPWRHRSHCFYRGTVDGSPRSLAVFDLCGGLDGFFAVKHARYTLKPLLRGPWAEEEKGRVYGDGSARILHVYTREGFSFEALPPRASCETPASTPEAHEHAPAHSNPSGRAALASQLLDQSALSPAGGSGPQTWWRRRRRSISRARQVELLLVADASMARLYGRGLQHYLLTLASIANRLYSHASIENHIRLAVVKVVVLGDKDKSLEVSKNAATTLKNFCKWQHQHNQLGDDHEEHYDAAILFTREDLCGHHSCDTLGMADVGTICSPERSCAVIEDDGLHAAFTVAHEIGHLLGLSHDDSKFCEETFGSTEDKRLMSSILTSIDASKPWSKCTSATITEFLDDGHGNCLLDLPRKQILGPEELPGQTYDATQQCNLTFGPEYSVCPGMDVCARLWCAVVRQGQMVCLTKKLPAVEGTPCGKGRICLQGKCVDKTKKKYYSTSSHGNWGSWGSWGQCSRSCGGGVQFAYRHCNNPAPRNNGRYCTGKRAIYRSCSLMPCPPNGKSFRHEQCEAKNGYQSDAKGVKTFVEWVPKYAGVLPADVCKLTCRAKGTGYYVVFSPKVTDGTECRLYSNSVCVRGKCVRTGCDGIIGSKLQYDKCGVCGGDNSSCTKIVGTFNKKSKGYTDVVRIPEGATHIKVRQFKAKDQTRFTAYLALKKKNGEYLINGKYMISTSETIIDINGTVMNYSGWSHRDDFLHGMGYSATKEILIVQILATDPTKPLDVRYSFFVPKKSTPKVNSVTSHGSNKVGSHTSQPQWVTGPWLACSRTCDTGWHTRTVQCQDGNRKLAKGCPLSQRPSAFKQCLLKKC
Procedure, shortened: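 Enzyme inhibition IC50s derived from at least six measurements, standard errors normally <5% within an assay; a standard compound run to keep assay-to-assay variability within twofold.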

[12] = Volume of distribution at steady state in dog at 1 mg/kg, iv and 1 mg/kg, po; assay type: ADME, organism-based, Canis lupus familiaris; settings: in vivo, read-out: Vdss
[13] = Oral bioavailability in dog; assay type: ADME, organism-based, Canis lupus familiaris; settings: in vivo
[14] = Volume of distribution at steady state in rat at 2 mg/kg, iv and 3 to 10 mg/kg, po; assay type: ADME, organism-based; settings: in vivo, read-out: Vdss
[15] = target: Cytochrome P450 3A4 (Homo sapiens, UniProt P08684); assay: Inhibition of CYP3A4; assay type: ADME; procedure, shortened: as §1
[16] = Apparent permeability across basolateral to apical side in human Caco2 cells at 10 uM; assay type: ADME, cell-based; settings: Caco-2
[17] = target: T2, Cytochrome P450 1A2 (Homo sapiens, UniProt P05177); assay: Inhibition of CYP1A2; assay type: ADME; procedure, shortened: as §1
T2 sequence (P05177 whole entry): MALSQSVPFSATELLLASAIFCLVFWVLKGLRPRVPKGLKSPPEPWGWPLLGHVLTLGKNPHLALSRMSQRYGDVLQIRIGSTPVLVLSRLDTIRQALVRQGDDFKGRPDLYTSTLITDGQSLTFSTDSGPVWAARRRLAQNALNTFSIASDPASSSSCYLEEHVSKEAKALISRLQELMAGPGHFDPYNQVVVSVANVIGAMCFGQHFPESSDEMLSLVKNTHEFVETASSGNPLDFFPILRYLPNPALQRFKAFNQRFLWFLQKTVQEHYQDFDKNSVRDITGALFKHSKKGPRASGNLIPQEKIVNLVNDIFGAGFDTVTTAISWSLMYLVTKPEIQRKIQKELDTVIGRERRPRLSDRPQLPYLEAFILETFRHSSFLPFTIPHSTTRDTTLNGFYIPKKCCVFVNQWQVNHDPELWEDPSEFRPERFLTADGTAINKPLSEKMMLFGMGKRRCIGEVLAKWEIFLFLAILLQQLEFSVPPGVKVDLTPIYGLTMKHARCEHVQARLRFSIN

[18] = target: Voltage-gated inwardly rectifying potassium channel KCNH2 (Homo sapiens, UniProt Q12809)
[19] = test system: Cavia porcellus; assay: Inhibition of ADAMTS4 in sc dosed Dunkin hartley guinea pig spontaneous osteoarthritis model assessed as reduction in NITEGE release in medial cartilage at concentration equivalent to 4 to 7 fold human ADAMTS4 FRET IC50 administered for 7 days; assay type: functional, organism-based
Procedure, shortened: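 Compound given for 7 days via subcutaneous mini-pump; articular cartilage then dissected from medial tibial plateau of hind knee joints and NITEGE neo-epitope levels measured in cartilage extracts versus vehicle-treated animals; significance P < 0.05.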

[20] = species: Homo sapiens; assay: Inhibition of aggrecanase activity in IL-1, OSM and plasminogen-stimulated human articular cartilage explant assessed as reduction in CTXII peptide release at 10 uM after 21 days
Procedure, shortened: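 Human cartilage stimulated with interleukin-1, oncostatin-M and plasminogen for 21 days, without or with 10 µM compound.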

[21] = target: Cytochrome P450 2C19 (Homo sapiens, UniProt P33261); assay: Inhibition of CYP2C19; assay type: ADME; procedure, shortened: as §1
[22] = Intrinsic clearance in human hepatocytes measured per million cells; assay type: ADME, cell-based, Liver, Hepatocyte
Procedure, shortened: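 Human hepatocyte metabolism; intrinsic clearance expressed as μL/min/10⁶ cells, reported as mean of six separate experiments.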

[23] = Free drug level in dog; assay type: ADME, organism-based, Canis lupus familiaris; settings: in vivo
[24] = target: Cytochrome P450 2D6 (Homo sapiens, UniProt P10635); assay: Inhibition of CYP2D6; assay type: ADME; procedure, shortened: as §1
[25] = Apparent permeability across apical to basolateral side in human Caco2 cells at 10 uM; assay type: ADME, cell-based; settings: Caco-2
[26] = species: Homo sapiens; assay: Inhibition of aggrecanase activity in IL-1, OSM and plasminogen-stimulated human articular cartilage explant assessed as reduction in CTXII peptide release at 10 uM after 14 days
[27] = Clearance in dog at 1 mg/kg, iv and 1 mg/kg, po; assay type: ADME, organism-based, Canis lupus familiaris; settings: in vivo
[28] = Half life in mouse; assay type: ADME, organism-based; settings: in vivo

Chain of Cytochrome P450 2C19 (P33261 whole entry): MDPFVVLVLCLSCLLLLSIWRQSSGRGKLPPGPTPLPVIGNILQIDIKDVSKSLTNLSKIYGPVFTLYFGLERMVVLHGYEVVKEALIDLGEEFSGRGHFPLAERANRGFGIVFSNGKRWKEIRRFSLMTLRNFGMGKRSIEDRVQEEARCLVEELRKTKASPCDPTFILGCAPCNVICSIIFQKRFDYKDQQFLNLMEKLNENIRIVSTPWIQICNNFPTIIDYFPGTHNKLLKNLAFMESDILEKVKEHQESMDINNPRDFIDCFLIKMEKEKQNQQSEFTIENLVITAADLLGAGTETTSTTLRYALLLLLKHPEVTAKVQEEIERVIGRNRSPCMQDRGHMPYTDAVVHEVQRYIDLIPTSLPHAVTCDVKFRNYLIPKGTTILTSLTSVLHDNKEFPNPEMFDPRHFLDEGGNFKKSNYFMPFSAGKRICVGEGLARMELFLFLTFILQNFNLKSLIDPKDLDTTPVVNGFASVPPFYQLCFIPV
Chain of Cytochrome P450 3A4 (P08684 whole entry): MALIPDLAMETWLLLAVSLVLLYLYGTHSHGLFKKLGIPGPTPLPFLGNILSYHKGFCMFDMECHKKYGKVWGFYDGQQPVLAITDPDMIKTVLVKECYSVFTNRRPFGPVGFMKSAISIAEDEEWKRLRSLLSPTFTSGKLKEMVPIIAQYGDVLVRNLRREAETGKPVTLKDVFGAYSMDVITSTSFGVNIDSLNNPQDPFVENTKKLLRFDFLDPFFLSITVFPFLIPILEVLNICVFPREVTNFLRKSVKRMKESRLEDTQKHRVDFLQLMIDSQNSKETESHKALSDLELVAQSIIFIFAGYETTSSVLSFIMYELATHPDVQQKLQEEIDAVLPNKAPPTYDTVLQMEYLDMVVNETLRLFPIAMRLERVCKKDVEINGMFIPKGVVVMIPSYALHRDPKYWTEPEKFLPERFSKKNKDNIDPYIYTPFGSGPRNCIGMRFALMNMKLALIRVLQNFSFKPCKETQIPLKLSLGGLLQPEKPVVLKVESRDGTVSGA
Chain of Voltage-gated inwardly rectifying potassium channel KCNH2 (Q12809 whole entry): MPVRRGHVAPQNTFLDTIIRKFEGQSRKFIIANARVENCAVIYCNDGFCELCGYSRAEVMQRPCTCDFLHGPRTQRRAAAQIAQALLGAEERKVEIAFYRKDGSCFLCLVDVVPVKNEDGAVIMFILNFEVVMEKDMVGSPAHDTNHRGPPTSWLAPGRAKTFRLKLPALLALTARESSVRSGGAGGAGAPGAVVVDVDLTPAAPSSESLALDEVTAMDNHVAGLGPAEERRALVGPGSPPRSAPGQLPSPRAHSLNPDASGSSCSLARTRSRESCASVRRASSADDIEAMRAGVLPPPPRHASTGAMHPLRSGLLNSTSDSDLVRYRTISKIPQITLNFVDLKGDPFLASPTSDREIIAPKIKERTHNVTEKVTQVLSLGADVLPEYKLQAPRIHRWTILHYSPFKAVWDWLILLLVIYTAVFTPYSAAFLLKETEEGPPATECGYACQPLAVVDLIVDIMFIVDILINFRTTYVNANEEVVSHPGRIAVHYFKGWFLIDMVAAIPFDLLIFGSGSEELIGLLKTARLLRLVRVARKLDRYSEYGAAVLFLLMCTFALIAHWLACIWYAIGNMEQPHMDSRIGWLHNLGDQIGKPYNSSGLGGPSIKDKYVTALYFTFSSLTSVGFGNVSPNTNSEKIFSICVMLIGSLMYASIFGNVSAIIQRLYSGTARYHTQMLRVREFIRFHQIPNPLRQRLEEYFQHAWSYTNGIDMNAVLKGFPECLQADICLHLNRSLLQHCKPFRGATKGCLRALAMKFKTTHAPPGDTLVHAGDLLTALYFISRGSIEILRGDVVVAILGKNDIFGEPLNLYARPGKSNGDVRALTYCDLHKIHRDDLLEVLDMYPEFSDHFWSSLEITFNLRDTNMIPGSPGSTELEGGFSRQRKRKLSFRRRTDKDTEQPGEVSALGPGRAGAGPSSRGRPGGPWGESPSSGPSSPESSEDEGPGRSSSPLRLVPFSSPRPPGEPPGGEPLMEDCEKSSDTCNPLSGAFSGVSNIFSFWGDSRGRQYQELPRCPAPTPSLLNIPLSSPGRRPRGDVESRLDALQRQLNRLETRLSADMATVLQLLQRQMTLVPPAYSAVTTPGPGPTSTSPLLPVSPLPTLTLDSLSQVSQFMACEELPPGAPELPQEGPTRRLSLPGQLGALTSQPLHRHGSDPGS
Chain of Cytochrome P450 2D6 (P10635 whole entry): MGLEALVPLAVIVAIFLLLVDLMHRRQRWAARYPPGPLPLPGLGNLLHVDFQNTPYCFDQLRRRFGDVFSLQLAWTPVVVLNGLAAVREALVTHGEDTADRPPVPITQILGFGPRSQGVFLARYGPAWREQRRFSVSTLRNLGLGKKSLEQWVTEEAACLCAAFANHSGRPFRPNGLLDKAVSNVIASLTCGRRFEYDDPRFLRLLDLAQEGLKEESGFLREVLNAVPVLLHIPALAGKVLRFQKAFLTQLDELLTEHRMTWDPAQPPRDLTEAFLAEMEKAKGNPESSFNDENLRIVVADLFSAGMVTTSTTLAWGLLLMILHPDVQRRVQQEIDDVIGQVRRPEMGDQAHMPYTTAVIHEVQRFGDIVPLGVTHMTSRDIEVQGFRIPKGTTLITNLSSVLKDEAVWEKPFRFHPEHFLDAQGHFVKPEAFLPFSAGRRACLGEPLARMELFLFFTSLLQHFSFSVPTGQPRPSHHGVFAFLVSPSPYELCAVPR
Chain of Cytochrome P450 2C9 (P11712 whole entry, canonical isoform): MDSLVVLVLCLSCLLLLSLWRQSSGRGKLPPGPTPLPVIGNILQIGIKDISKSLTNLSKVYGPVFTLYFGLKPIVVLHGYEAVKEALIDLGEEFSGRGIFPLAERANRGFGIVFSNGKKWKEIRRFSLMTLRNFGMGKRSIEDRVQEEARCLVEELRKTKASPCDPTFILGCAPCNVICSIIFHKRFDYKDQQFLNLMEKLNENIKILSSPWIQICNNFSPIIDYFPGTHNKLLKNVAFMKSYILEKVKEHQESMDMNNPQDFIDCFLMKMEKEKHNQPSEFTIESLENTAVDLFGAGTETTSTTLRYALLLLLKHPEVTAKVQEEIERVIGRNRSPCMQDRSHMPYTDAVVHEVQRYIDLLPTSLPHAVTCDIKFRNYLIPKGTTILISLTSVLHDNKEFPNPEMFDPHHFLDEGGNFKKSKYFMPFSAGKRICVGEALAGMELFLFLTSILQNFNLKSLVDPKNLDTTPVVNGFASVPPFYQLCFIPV

## Cc1noc(C)c1CCC1CCN(S(=O)(=O)C[C@](C)(C[C@H](C)c2ncc(F)cn2)N(O)C=O)CC1
[1]
  Vd: 7.2 L/kg
[2]
  clearance: 16.8 mL/min/kg
[3]
  logD: 1.6
[4]
  solubility thermodynamic at 24 h: 150 µM (≈ 76.7 µg/mL)
[5]
  inhibition (INH): Not Active
[6]
  half-life: 11 h
[7]
  microsomal CLint: 29.4 µL/min/mg
[8]
  fraction unbound: 0.11
[9]
  bioavailability: 1%
[10]
  fraction unbound: 0.22
[11]
  IC50: 0.023 µM
[12]
  Vd: 9.2 L/kg
[13]
  bioavailability: 20%
[14]
  Vd: 7.4 L/kg
[15]
  inhibition (INH): Not Active
[16]
  Papp B→A at 10 µM: 10.9 ×10⁻⁶ cm/s
[17]
  inhibition (INH): Not Active
[18]
  IC50: 65 µM
[19]
  inhibition: Active
[20]
  inhibition: Active
[21]
  inhibition (INH): Not Active
[22]
  hepatocyte CLint: < 2 µL/min/1e6 cells
[23]
  fraction unbound: 0.25
[24]
  inhibition (INH): Not Active
[25]
  Papp A→B at 10 µM: 5.3 ×10⁻⁶ cm/s
[26]
  inhibition: Active
[27]
  clearance: 20.7 mL/min/kg
[28]
  half-life: 5.4 h
